The source of these data is ChEMBL document CHEMBL3045357, “DNA adducts as biomarkers for oxidative and genotoxic stress from pesticides in crop plants” (J Agric Food Chem, 2008).

Common to all, as to type: organism-based
Common to all, as to details: in vivo, other, 336 h

Data set [1] relates to Glycine max. Kind of data set: Genotoxicity in Glycine max (soybean) exposed to compound through spray 4 times over 2 weeks assessed as relative adduct level A2 measured per 10^9 nucleotides using HX-dG internal standard using [32P]labeling based autoradiography relative to untreated control. Put shortly:
(§1)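 Plants (2–6 weeks grown), groups of 2–4, sprayed 4 times over 2 weeks with formulations diluted per label (chlorothalonil 1:256, carbaryl 1:64 in water); controls water-sprayed. DNA from 1 g leaf via DNeasy Maxi kit. 10 µg DNA digested with micrococcal nuclease/spleen phosphodiesterase (4 h, 37 °C), NP1-enriched (45 min, 37 °C), labelled with [γ-32P]ATP/T4 kinase (45 min, 37 °C).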

The test system of data set [2] is Glycine max. As to the kind of experiment: Genotoxicity in Glycine max (soybean) exposed to compound through spray 4 times over 2 weeks assessed as HX-dG adducts measured per 10^9 nucleotides using [32P]labeling based autoradiography. Put shortly: as §1
Data set [3] concerns Glycine max. As to the kind of experiment: Genotoxicity in Glycine max (soybean) exposed to compound through spray 4 times over 2 weeks assessed as HX-dG adducts using [32P]labeling based autoradiography. Put shortly: as §1
In data set [4] the test system is Glycine max. Kind of data set: Genotoxicity in Glycine max (soybean) exposed to compound through spray 4 times over 2 weeks assessed as relative adduct level A5 measured per 10^9 nucleotides using HX-dG internal standard using [32P]labeling based autoradiography relative to untreated control. Put shortly: as §1
The subject of data set [5] is Glycine max. Kind of data set: Genotoxicity in Glycine max (soybean) exposed to compound through spray 4 times over 2 weeks assessed as relative adduct level A4 measured per 10^9 nucleotides using HX-dG internal standard using [32P]labeling based autoradiography relative to untreated control. Put shortly:
as §1

The test system of data set [6] is Glycine max. Kind of data set: Genotoxicity in Glycine max (soybean) exposed to compound through spray 4 times over 2 weeks assessed as HNE-dG adducts measured per 10^9 nucleotides using [32P]labeling based autoradiography (reference value: 2 no unit). Put shortly:
as §1

Data set [7] concerns Glycine max. As to the kind of experiment: Genotoxicity in Glycine max (soybean) exposed to compound through spray 4 times over 2 weeks assessed as relative adduct level A5 measured per 10^9 nucleotides using [32P]labeling based autoradiography relative to untreated control. Put shortly: as §1
Data set [8] concerns Glycine max. Kind of data set: Genotoxicity in Glycine max (soybean) exposed to compound through spray 4 times over 2 weeks assessed as HNE-dG adducts using [32P]labeling based autoradiography (reference value: 34 cpm). Put shortly:
as §1

The subject of data set [9] is Glycine max. As to the kind of experiment: Genotoxicity in Glycine max (soybean) exposed to compound through spray 4 times over 2 weeks assessed as relative adduct level A1 measured per 10^9 nucleotides using [32P]labeling based autoradiography relative to untreated control. Put shortly: as §1
The subject of data set [10] is Glycine max. As to the kind of experiment: Genotoxicity in Glycine max (soybean) exposed to compound through spray 4 times over 2 weeks assessed as relative adduct level A2 measured per 10^9 nucleotides using [32P]labeling based autoradiography relative to untreated control. Put shortly:
as §1

Data set [11] relates to Glycine max. Kind of data set: Genotoxicity in Glycine max (soybean) exposed to compound through spray 4 times over 2 weeks assessed as relative adduct level A4 measured per 10^9 nucleotides using [32P]labeling based autoradiography relative to untreated control. Put shortly: as §1
The test system of data set [12] is Glycine max. Kind of data set: Genotoxicity in Glycine max (soybean) exposed to compound through spray 4 times over 2 weeks assessed as relative adduct level A3 measured per 10^9 nucleotides using [32P]labeling based autoradiography relative to untreated control. Put shortly:
as §1

Data set [13] has as its system Glycine max. As to the kind of experiment: Genotoxicity in Glycine max (soybean) exposed to compound through spray 4 times over 2 weeks assessed as relative adduct level A3 measured per 10^9 nucleotides using HX-dG internal standard using [32P]labeling based autoradiography relative to untreated control. Put shortly: as §1
Data set [14] deals with Glycine max. Kind of data set: Genotoxicity in Glycine max (soybean) exposed to compound through spray 4 times over 2 weeks assessed as relative adduct level A1 measured per 10^9 nucleotides using HX-dG internal standard using [32P]labeling based autoradiography relative to untreated control. Put shortly: as §1
Data set [15] concerns Glycine max. Kind of data set: Genotoxicity in Glycine max (soybean) exposed to compound through spray 4 times over 2 weeks assessed as relative adduct level A6 measured per 10^9 nucleotides using HX-dG internal standard using [32P]labeling based autoradiography relative to untreated control. Put shortly: as §1
For data set [16], the system named is Glycine max. Kind of data set: Genotoxicity in Glycine max (soybean) exposed to compound through spray 4 times over 2 weeks assessed as relative adduct level A6 measured per 10^9 nucleotides using [32P]labeling based autoradiography relative to untreated control. Put shortly: as §1

Consider `CNC(=O)Oc1cccc2ccccc12` [CARBARIL], for which the Activity in the data set with Glycine max [1] turned out to be 571 cpm; in the data set with Glycine max [2], 164; in the data set on Glycine max [3], 6310 cpm; in the data set on Glycine max [4] it was 2767 cpm; in the data set on Glycine max [5], 773 cpm; in the data set on Glycine max [6] it was 58. Further, the Activity was found to be 54 in the data set with Glycine max [7]; 2956 cpm with Glycine max [8]; 11 in the data set on Glycine max [9]; 11 in the data set with Glycine max [10]; 15 with Glycine max [11]; 16 in the data set on Glycine max [12]. The Activity is 809 cpm with Glycine max [13] and 569 cpm in the data set on Glycine max [14].
Regarding `CCOP(=S)(OCC)Oc1cc(C)nc(C(C)C)n1` [DIMPYLATE], the Activity with Glycine max [1] came to 2483 cpm; in the data set on Glycine max [2], 47; with Glycine max [3], 1823 cpm; in the data set with Glycine max [15] it was 1396 cpm; in the data set on Glycine max [4] it was 341 cpm; with Glycine max [5], 927 cpm. The Activity in the data set on Glycine max [16] stood at 27; with Glycine max [6], 33; with Glycine max [7] it was 7; with Glycine max [8], 1679 cpm; in the data set with Glycine max [9], 1; in the data set on Glycine max [10], 49. Further, the Activity amounted to 18 with Glycine max [11], 27 in the data set on Glycine max [12], 1377 cpm in the data set with Glycine max [13] and 46 cpm in the data set on Glycine max [14].
Turning to `CC(C)[C@H](C(=O)O[C@H](C#N)c1cccc(Oc2ccccc2)c1)c1ccc(Cl)cc1`, the Activity with Glycine max [1] was 2477 cpm; in the data set with Glycine max [2] it was 215; in the data set on Glycine max [3], 8264 cpm; in the data set on Glycine max [6], 60; with Glycine max [8] it was 3062 cpm; with Glycine max [9], 26. For the same compound, the Activity in the data set with Glycine max [10] is listed as 49; in the data set with Glycine max [12], 154; in the data set on Glycine max [13] it was 7857 cpm; with Glycine max [14] it was 1344 cpm.
